Published values collected from several papers.
Compare with care: the assays were run in different laboratories.
Target: Beta-1 adrenergic receptor (ADRB1, Homo sapiens, UniProt P08588)
Tested at: 10 µM

SMILES | effect on | technique | inhibition [%]
O=C(Nc1ccc(S(=O)(=O)N2CCC(Cl)CC2)cc1)c1ccc([N+](=O)[O-])o1 | ligand displacement | radioligand | 1
CCCNc1nc2ccccc2n1Cc1ccc(Cl)cc1 | ligand displacement |  | 19.5
O=C(c1ccc(F)cc1)N(Cc1ccccc1)C1CCCCC1 | cell-free assay |  | 4
CCN(CC)c1ccc(C2Nc3ccc(C(=O)c4ccccc4)cc3NC3=C2C(=O)CC(C)(C)C3)cc1 (centres unmarked) | ligand displacement | radioligand | -1
Oc1cccc(Nc2nc(-c3ccc(F)cc3F)cs2)c1 | cell-free assay |  | -36.5
N#Cc1cc(Cn2c(N3CCCC3)nc3ccccc32)ccc1F | ligand displacement |  | -9.19
NS(=O)(=O)c1cc(NC(=O)C2(c3ccccc3Cl)CC2)ccc1Oc1cccc(Cl)c1 | cell-free assay |  | -3.09
Ic1cccc2cnccc12 | ligand displacement | radioligand | 2
CCN(Cc1ccccc1C(F)(F)F)C(=O)C1CCN(S(=O)(=O)c2ccc3[nH]ncc3c2)CC1 | ligand displacement | radioligand | 3
C[C@H](c1ccc(F)cc1)N(Cc1ccc(Cl)c(C(=O)O)c1)C(=O)c1cnc2ccccc2c1 | cell-free assay |  | -0.35
O=C1N=C(N2CCCCN2)S/C1=C\c1ccc(F)cc1O | ligand displacement | radioligand | < 10
